Test results from ChEMBL document CHEMBL1806465, “Synthesis and biological evaluation of 4-nitro-substituted 1,3-diaryltriazenes as a novel class of potent antitumor agents” (Eur J Med Chem, 2011).
pIC50: −log10 of the molar value. Active and inactive are the calls of the source. The rule behind the calls is not given here.

Key:
[1] = system: HeLa; assay: Induction of reactive oxygen species generation in human HeLa cells at 7 uM after 6 hrs by FACS analysis; format: functional, cell-based
Method in brief: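 Logarithmically growing HeLa cells were preloaded with 10 µM CM-H2DCFDA for 1 h. They were then exposed to 7, 20 or 40 µM for 8 h, or to 7 µM for 2, 4 or 6 h. Cells were trypsinized, fixed in cold 80% methanol, resuspended in PBS and read for fluorescence by flow cytometry. The positive control was 0.01% H2O2 for 30 min.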

[2] = system: HeLa; assay: Cell cycle arrest in human HeLa cells assessed as accumulation at subG1 phase at 21 uM after 72 hrs by propidium iodide staining -based flow cytometry (reference value: 7.2 %); format: functional
Method in brief: (§1)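 HeLa seeded at 100 000 cells/well, treated next day with 0.78, 7 or 21 µM for 24, 48 or 72 h. Adherent plus floating cells collected, PBS-washed, fixed overnight in 70% ethanol at −20 °C, RNase A 30 µg/ml 1 h RT, propidium iodide 16.7 µg/ml 30 min dark; DNA content by flow cytometry, phase percentages including subG1 reported.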

[3] = system: SW480; assay: Cytotoxicity against human SW480 cells after 72 hrs by MTT assay; format: functional, cell-based; settings: SW480, 72 h
Method in brief: (§2)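 MTT assay: 3000 cells/well seeded, compound added next day, each concentration in quadruplicate, 72 h at 37 °C; medium replaced with 20 µg MTT/well for 4 h, formazan dissolved in DMSO, OD 545 nm. […] Fibroblasts: normal skin fibroblasts from donor, DMEM/10% FBS, used at 32 and 36 population doublings.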

[4] = Therapeutic index, ratio IC50 for cisplatin-resistant human CA3ST cells to IC50 for normal human fibroblasts; format: cell-based; settings: read-out: Ratio IC50
Method in brief: (§3)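 IC50 values came from an MTT assay. Cells were seeded at 3000 per well and dosed the next day, with each concentration in quadruplicate. After 72 h at 37 °C, MTT (20 µg/well) was added for 4 h; formazan was dissolved in DMSO and read at 545 nm. Each experiment was done three times. Normal skin fibroblasts were used at 32 and 36 population doublings. T.I. = tumor-cell IC50 / fibroblast IC50.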

[5] = system: HeLa; assay: Cell cycle arrest in human HeLa cells assessed as accumulation at subG1 phase at 7 uM after 72 hrs by propidium iodide staining -based flow cytometry (reference value: 7.2 %); format: functional; method in brief: as §1
[6] = system: HeLa; assay: Induction of Grp78 expression in human HeLa cells at 7 uM up to 8 hrs by Western blot analysis; format: functional, cell-based
Method in brief: (§4)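 Logarithmically growing HeLa cells were exposed to varying concentrations for 48 h, or to 7 µM for varying times. Cell extracts were run on 10% SDS gels and transferred to nitrocellulose. Membranes were blocked in 5% milk and probed with anti-Grp78 (1:1000, overnight, 4 °C), then an HRP secondary (1:5000, 2 h, RT). Detection was by ECL, with ERK2 reprobing as the loading control.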

[7] = system: MIA PaCa-2; assay: Cytotoxicity against human MIAPaCa2 cells after 72 hrs by MTT assay; format: functional, cell-based; settings: MIA PaCa-2, 72 h; method in brief: as §2
[8] = system: HeLa; assay: Induction of apoptotis in human HeLa cells assessed as cleavage of procaspase 3 at 7 uM after 48 hrs by Western blot analysis; format: functional, cell-based
Method in brief: (§5)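 HeLa cells were treated for 48 h at 7 µM and analysed by Western blot (10% SDS gels, nitrocellulose, HRP secondary, ECL, ERK2 loading control) for cleavage of apoptotic proteins. Antibodies: anti-PARP 1:4000; anti-caspase-3 and anti-caspase-8 1:1000; rabbit polyclonal anti-caspase-9 1:1000.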

[9] = system: HeLa; assay: Cell cycle arrest in human HeLa cells assessed as accumulation at G2/M phase at 0.78 uM after 48 hrs by propidium iodide staining -based flow cytometry (reference value: 9.9 %); format: functional; method in brief: as §1
[10] = Cytotoxicity against human Fibroblast cells after 72 hrs by MTT assay; format: cell-based; method in brief: as §2
[11] = Cytotoxicity against cisplatin-resistant human CA3ST cells after 72 hrs by MTT assay; format: functional, cell-based; method in brief: as §2
[12] = system: HeLa; assay: Cell cycle arrest in human HeLa cells assessed as accumulation at subG1 phase at 7 uM after 24 hrs by propidium iodide staining -based flow cytometry (reference value: 9.4 %); format: functional; method in brief: as §1
[13] = Therapeutic index, ratio IC50 for human MIAPaCa2 cells to IC50 for normal human fibroblasts; format: cell-based, MIA PaCa-2; settings: MIAPaCa2 cells versus normal human fibroblasts, read-out: Ratio IC50; method in brief: as §3
[14] = system: HeLa; assay: Induction of Grp78 expression in human HeLa cells at 7 uM after 16 to 48 hrs by Western blot analysis; format: functional, cell-based; method in brief: as §4
[15] = system: HeLa; assay: Cell cycle arrest in human HeLa cells assessed as accumulation at subG1 phase at 21 uM after 24 hrs by propidium iodide staining -based flow cytometry (reference value: 9.4 %); format: functional; method in brief: as §1
[16] = system: HeLa; assay: Cell cycle arrest in human HeLa cells assessed as accumulation at G0/G1 phase at 7 uM after 48 hrs by propidium iodide staining -based flow cytometry (reference value: 63.8 %); format: functional; method in brief: as §1
[17] = Therapeutic index, ratio IC50 for human SW480 cells to IC50 for normal human fibroblasts; format: cell-based; settings: SW480 cells versus normal human fibroblasts, read-out: Ratio IC50; method in brief: as §3
[18] = system: Nucleic Acid; assay: Binding affinity to calf thymus DNA assessed as change in melting temperature at compound to DNA ratio of 0.3; format: nucleic-acid assay; settings: Bos taurus
Method in brief: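 ct-DNA sonicated, filtered, in Na-cacodylate buffer pH 7, I = 0.05 mol dm-3, 2 x 10^-5 mol dm-3 (as phosphate, ε260 = 6600); compound/DNA ratio 0.3. Absorbance at 260 nm followed versus temperature, compound absorbance subtracted, curves normalized. Tm taken from first-derivative maximum, confirmed by tangent method; ΔTm = Tm(complex) − Tm(free DNA), mean of ≥2 runs, error ±0.5 °C.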

[19] = system: HeLa; assay: Cell cycle arrest in human HeLa cells assessed as accumulation at subG1 phase after 24 to 72 hrs by propidium iodide staining -based flow cytometry; format: functional; method in brief: as §1
[20] = system: HeLa; assay: Cell cycle arrest in human HeLa cells assessed as accumulation at G0/G1 phase at 21 uM after 48 hrs by propidium iodide staining -based flow cytometry (reference value: 63.8 %); format: functional; method in brief: as §1
[21] = system: HeLa; assay: Cell cycle arrest in human HeLa cells assessed as accumulation at S phase at 0.78 uM after 24 hrs by propidium iodide staining -based flow cytometry (reference value: 27.7 %); format: functional; method in brief: as §1
[22] = system: HeLa; assay: Cell cycle arrest in human HeLa cells assessed as accumulation at subG1 phase at 21 uM after 48 hrs by propidium iodide staining -based flow cytometry (reference value: 8.5 %); format: functional; method in brief: as §1
[23] = system: HeLa; assay: Induction of apoptotis in human HeLa cells assessed as cleavage of procaspase 9 at 7 uM after 48 hrs by Western blot analysis; format: functional, cell-based; method in brief: as §5
[24] = system: HeLa; assay: Induction of Grp78 expression in human HeLa cells at 0.09 to 7 uM after 48 hrs by Western blot analysis; format: functional, cell-based; method in brief: as §4
[25] = system: HeLa; assay: Cell cycle arrest in human HeLa cells assessed as accumulation at subG1 phase at 0.78 uM after 24 hrs by propidium iodide staining -based flow cytometry (reference value: 9.4 %); format: functional; method in brief: as §1
[26] = Therapeutic index, ratio IC50 for human HeLa cells to IC50 for normal human fibroblasts; format: cell-based; settings: HeLa cells versus normal human fibroblasts, read-out: Ratio IC50; method in brief: as §3
[27] = system: HeLa; assay: Induction of apoptotis in human HeLa cells assessed as cleavage of apoptotic protein PARP at 7 uM after 48 hrs by Western blot analysis; format: functional, cell-based; method in brief: as §5

CC(=O)N(/N=N/c1ccc([N+](=O)[O-])cc1Cl)c1ccc([N+](=O)[O-])cc1Cl
Activity [1]: Active | Activity [2]: 80.2% | pIC50 [3]: 6.28 | selectivity ratio [4]: 0.045 | Activity [5]: 33% | Activity [6]: inactive | pIC50 [7]: 6.28 | Activity [8]: Active | Activity [9]: 7% | pIC50 [10]: 4.85 | pIC50 [11]: 6.20 | Activity [12]: 13.2% | selectivity ratio [13]: 0.037 | Activity [14]: Active | Activity [15]: 16.4% | Activity [16]: 76.2% | selectivity ratio [17]: 0.038 | Activity [18]: inactive | Activity [19]: Dose-dependent effect | Activity [20]: 73% | Activity [21]: 15.1% | Activity [22]: 46.5% | Activity [23]: Active | Activity [24]: Active | Activity [25]: 8.7% | selectivity ratio [26]: 0.045 | Activity [27]: Active
